The entries come from a sample that favours hits as a whole.
INS promoter act – activators of insulin promoter-driven GFP, primary screen, imaging, TRM-6 cells, eGFP reporter, cell count. plate-scaled: unstimulated 0, stimulated control 100. 130,000 tested, 0.81% active. AID 1296, 2008. activation, % at 2 µM;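 active = activation at 2 µM above a set limit, confirmed on inspection of the cell images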;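 also: share of cells whose green reporter signal exceeds an intensity cutoff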
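System – human fetal islet-derived TRM-6 cells with tamoxifen-inducible insulin promoter–eGFP reporter · Amount – 1,000 cells per well · Schedule – overnight tamoxifen, then two-day compound incubation at 37 °C · Detection – high-content imaging of fixed cells with Hoechst nuclear stain · Read-out – percent cells above green-intensity threshold, converted to percent activation versus plate controls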
Hits are given with their value; [ ] = dose if it differs, or a comment.

`CCN1C(=O)/C(=C\c2ccc3c(c2)OCO3)C(C(=O)OC)=C1C` gave INS promoter act inactive.
For CCc1ccc(NC(=S)NCC2CCCN2CC)cc1 (stereo unspecified) the results were INS promoter act inactive.
`CCOC(=O)/C(C#N)=C\c1cccnc1` gave INS promoter act inactive.
`COc1cc(CCC(=O)Nc2ccc(Cl)c(C(F)(F)F)c2)cc(OC)c1OC` gave INS promoter act 277.
Cn1nnnc1SCc1ccc(C(=O)Nc2ccc(Br)cc2)cc1 was read as INS promoter act inactive.
`COc1cccc(C(=O)c2c[nH]c(C(=O)NCc3ccco3)c2)c1` gave INS promoter act inactive.
`CC(C)(C)c1ccc(S(=O)(=O)N2CCN(c3ncccn3)CC2)cc1` gave INS promoter act 266.7.
`COc1ccc(C(=O)CCNc2ccc3c(c2)OCCO3)cc1` gave INS promoter act 356.
CCCCn1c(/N=C/c2ccc3c(c2)OCO3)nc2ccccc21 was read as INS promoter act 81.
Screening N#C/C(=C\Nc1ccccc1SC(F)(F)F)c1nc(-c2ccccc2)cs1 returned INS promoter act inactive.
For CCOc1ccc(N(C(C)C(=O)NN=C2CCCCCCC2)S(C)(=O)=O)cc1 (stereo unspecified) the results were INS promoter act inactive.
CCCCn1nc2cc(C(=O)NCc3ccc(OC)cc3)ccc2c1OCC was read as INS promoter act inactive.
Screening Cc1ccccc1NC1(C#N)C(=O)Nc2ccccc21 (stereo unspecified) returned INS promoter act inactive.
`CCOC(=O)c1ccc(Oc2nc(NC)nc(Nc3ccccc3)n2)cc1` gave INS promoter act inactive.
For Cc1cccc(-c2nc(CN3CCCC(C(=O)NC4CCCCCC4)C3)c(C)o2)c1 (stereo unspecified) the results were INS promoter act 171.
For CCOC(=O)C1(Cc2ccccc2C)CCCN(Cc2cc(OC)c(O)c(OC)c2)C1 (stereo unspecified) the results were INS promoter act inactive.
Cn1c(CO)cnc1S(=O)(=O)Cc1ccc(Cl)cc1 was read as INS promoter act inactive.
Screening Cc1cc(N2CCN(c3nc(N4CCOCC4)nc4ccccc34)CC2)c2ccccc2n1 returned INS promoter act inactive.
Screening COC(=O)c1c(NC(=O)Cc2cccs2)sc(C(=O)NC2CCCCC2)c1C returned INS promoter act inactive.
COc1ccc(CNC(=O)C(c2ccc(C)cc2)N(Cc2cccs2)C(=O)c2ccc3c(c2)OCCO3)cc1 (stereo unspecified) was read as INS promoter act inactive.
For Cc1ccc2cc(CN(Cc3ccco3)C(=S)NCC3CCCO3)c(=O)[nH]c2c1C (stereo unspecified) the results were INS promoter act inactive.
Screening CC(=O)Nc1ccc(C2Nc3ccccc3C(=O)N2C2CCCCC2)cc1 (stereo unspecified) returned INS promoter act inactive.
Screening CCN(CC)c1ccc(NC(=O)/C=C\c2ccccc2Cl)cc1 returned INS promoter act inactive.
For CC(C)C(=O)Nc1ccc(C(=O)NCc2cccnc2)cc1 the results were INS promoter act inactive.
Screening NC(=O)c1nn(-c2ccccc2)nc1NC(=O)CSc1nnnn1-c1ccc(Cl)cc1 returned INS promoter act inactive.
For Cc1nn(CC(O)Cn2cnc3c2c(=O)n(C)c(=O)n3C)c(C)c1Br (stereo unspecified) the results were INS promoter act inactive.
O=C(N1CCOCC1)C1(c2ccccc2)CCCCC1 was read as INS promoter act inactive.
Screening CCN1/C(=C/c2ccc3cc(C)ccc3[n+]2C)Sc2ccc3sccc3c21 returned INS promoter act 376.
For CCCc1nc(SCc2ccccc2Cl)n[nH]1 the results were INS promoter act inactive.
For CSc1ccc(/C=N/NC(=O)CNc2ccc3ccccc3c2)cc1 the results were INS promoter act 368.8.
`CNC(=O)CSc1nc(-c2ccccc2)c(-c2ccccc2)[nH]1` gave INS promoter act inactive.
CC[n+]1c(/C=C/C=C/N(C(C)=O)c2ccccc2)sc2ccccc21 was read as INS promoter act 203.
`S=C(NCc1ccccc1Cl)NC1CCCC1` gave INS promoter act inactive.
For O=C(CN1C(=O)S/C(=C/c2cccnc2)C1=O)N1CCOCC1 the results were INS promoter act inactive.
For CCOC(=O)c1c(NC(=O)Cc2cccs2)sc(C(=O)NC2CCCCC2)c1C the results were INS promoter act 153.3.
`COCCNC(=O)C(C)Oc1ccc(Cl)cc1Cl` (stereo unspecified) gave INS promoter act inactive.
For O=C(Cc1ccc(-c2ccccc2)cc1)NNC(=S)NCc1ccco1 the results were INS promoter act inactive.
`CCOC(=O)c1cnc(SCc2cccc3ccccc23)nc1N` gave INS promoter act inactive.
For Cc1cc(NC(=O)CCC(=O)N(Cc2cccs2)C(C(=O)NC2CCCC2)c2cccnc2)no1 (stereo unspecified) the results were INS promoter act inactive.
`O=C(CCC(=O)OCCCC(F)(F)C(F)(F)F)Nc1ccccc1` gave INS promoter act inactive.
c1ccc(Oc2ccc(-c3ccnc4ncnn34)cc2)cc1 was read as INS promoter act 397.1.
`O=C1S/C(=C\c2ccc(N3CCOCC3)o2)C(=O)N1Cc1c(F)cccc1Cl` gave INS promoter act inactive.
O=C1NCCN1Cc1cccc(Cl)c1 was read as INS promoter act inactive.
C/C(=N/Nc1ccc(C(=O)O)cc1)c1ccc(O)c(O)c1O was read as INS promoter act inactive.
For COc1ccc(N2C(=O)CC(Sc3nc(C)c4c(n3)CCCC4)C2=O)cc1 (stereo unspecified) the results were INS promoter act inactive.
For Cc1n[nH]c(=S)n1/N=C/c1ccc(OCc2ccc(Cl)cc2)cc1 the results were INS promoter act inactive.
CCC(CC)NC(=O)Cc1ccccc1[N+](=O)[O-] was read as INS promoter act inactive.
Screening N#CC1=C(N)C(C#N)(C#N)C(c2cccnc2)C2CN(C(=O)OCc3ccccc3)CC=C12 (stereo unspecified) returned INS promoter act inactive.
`CCCCNC(=S)NNC(=O)C12CC3CC(CC(C3)C1)C2` gave INS promoter act 86.
Screening Cc1c2cnn(CC(=O)Nc3c(F)c(F)cc(F)c3F)c(=O)c2c(C)n1Cc1ccccc1F returned INS promoter act inactive.
OC(CNCC1CCCO1)Cn1c2ccc(Cl)cc2c2cc(Cl)ccc21 (stereo unspecified) was read as INS promoter act 89.
Screening O=C(NC1CCCCC1)C(c1ccccc1)N(Cc1ccc2c(c1)OCO2)C(=O)c1cnsn1 (stereo unspecified) returned INS promoter act inactive.
CCOC(=O)CCC(=O)c1c(C)oc2ccc(OC)cc12 was read as INS promoter act inactive.
Screening Cc1ccc(-c2c(C#N)c(N)n3c(nc4ccccc43)c2C#N)cc1 returned INS promoter act inactive.
CC1CCN(C(=O)Cn2c(SCC(=O)Nc3nccs3)nc3ccccc32)CC1 was read as INS promoter act 154.
For O=C(/C=C/c1ccccc1Cl)NCCc1ccc(F)cc1 the results were INS promoter act inactive.
Screening COc1ccc(-c2[nH]nc3c2C(c2ccc(OC(=O)N4CCOCC4)cc2)C(C#N)=C(N)O3)cc1 (stereo unspecified) returned INS promoter act inactive.
`COC(=O)C1=C(C)NC(=O)NC1c1ccc(-c2ccc(F)cc2)o1` (stereo unspecified) gave INS promoter act inactive.
`CC(=O)c1cnc2cc(-c3cccc(Br)c3)nn2c1C` gave INS promoter act inactive.
S=C(Nc1ccc(Cl)c(Cl)c1)NC1CCCCC1 was read as INS promoter act inactive.
For COc1ccc(OC)c(CNC(=O)C2CCN(S(C)(=O)=O)CC2)c1 the results were INS promoter act inactive.
Screening CCNC(=S)N(Cc1ccc2c(c1)OCO2)C1CC(=O)N(c2ccc(F)cc2)C1=O (stereo unspecified) returned INS promoter act inactive.
Screening COc1cc(NC(=O)CS(=O)(=O)c2ccccc2)cc(OC)c1OC returned INS promoter act inactive.
For N#C/C(=C/c1ccc(-c2ccccc2)o1)c1nc(-c2cccs2)cs1 the results were INS promoter act 456.
Screening CCOC(=O)/C(C(N)=NC)=C(\O)c1ccccc1 returned INS promoter act inactive.

Screening results from PubChem.
